From publication PMC12166265 (Clinical Pharmacology and Therapeutics, 2025) come the findings set out here.

What is called Cmax is the peak of the concentration-time curve. By AUC(0-t) is commonly meant the area under the concentration-time curve up to a stated or last time point.

Read-outs that look alike come from different tables or passages of the source.

Series [1] deals with T1, OATP1B1 (Homo sapiens, UniProt Q9Y6L6).
T1 sequence (Q9Y6L6 1-691): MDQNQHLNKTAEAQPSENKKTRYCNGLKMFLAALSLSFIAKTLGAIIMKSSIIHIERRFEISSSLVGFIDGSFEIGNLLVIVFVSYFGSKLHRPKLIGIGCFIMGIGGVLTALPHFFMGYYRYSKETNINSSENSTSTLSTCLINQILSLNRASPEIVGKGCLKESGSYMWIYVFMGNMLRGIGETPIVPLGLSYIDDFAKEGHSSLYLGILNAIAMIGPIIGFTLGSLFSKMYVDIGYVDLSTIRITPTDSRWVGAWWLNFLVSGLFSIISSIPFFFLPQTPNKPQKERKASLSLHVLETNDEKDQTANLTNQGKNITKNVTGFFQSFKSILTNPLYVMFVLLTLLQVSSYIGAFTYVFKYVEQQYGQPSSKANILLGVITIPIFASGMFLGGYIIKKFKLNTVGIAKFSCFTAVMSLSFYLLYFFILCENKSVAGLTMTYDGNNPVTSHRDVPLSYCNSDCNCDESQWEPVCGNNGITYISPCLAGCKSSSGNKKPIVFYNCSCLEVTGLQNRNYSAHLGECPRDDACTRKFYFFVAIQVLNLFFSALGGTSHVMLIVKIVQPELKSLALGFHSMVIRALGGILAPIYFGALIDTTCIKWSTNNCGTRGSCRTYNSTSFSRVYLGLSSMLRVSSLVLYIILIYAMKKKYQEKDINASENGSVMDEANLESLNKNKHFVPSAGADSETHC
Format: cell-based. As to conditions: HEK293 OATP1B1 cells. Put shortly: (§1)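 Transporter-overexpressing HEK293 cells were cultured in DMEM with 10% FBS, 1% penicillin/streptomycin and selection antibiotics at 37°C, 5% CO₂. Test compounds were screened at 10 μM and 30 μM, and uptake was quantified as normalised peak areas. For OATP1B1/1B3, uptake was compared with empty-vector cells, and for OATP1B1 also with cells treated with the inhibitor cyclosporine A.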

The format of series [2] is in vivo, human. The following applies: for AUC0−24, geometric mean ratio (90% CI) of rosuvastatin + eltrombopag arm to rosuvastatin alone arm / C0 at 0 h / Cmax / AUC(0-t): both, plasma, oral; for AUC(0-t): geometric mean (90% CI); for Effect of eltrombopag administration on plasma concentrations (in words): eltrombopag 75 mg daily for 5 days.
Series [3] concerns the target T2, OATP1B3 (Homo sapiens, UniProt Q9NPD5).
T2 sequence (Q9NPD5 1-702): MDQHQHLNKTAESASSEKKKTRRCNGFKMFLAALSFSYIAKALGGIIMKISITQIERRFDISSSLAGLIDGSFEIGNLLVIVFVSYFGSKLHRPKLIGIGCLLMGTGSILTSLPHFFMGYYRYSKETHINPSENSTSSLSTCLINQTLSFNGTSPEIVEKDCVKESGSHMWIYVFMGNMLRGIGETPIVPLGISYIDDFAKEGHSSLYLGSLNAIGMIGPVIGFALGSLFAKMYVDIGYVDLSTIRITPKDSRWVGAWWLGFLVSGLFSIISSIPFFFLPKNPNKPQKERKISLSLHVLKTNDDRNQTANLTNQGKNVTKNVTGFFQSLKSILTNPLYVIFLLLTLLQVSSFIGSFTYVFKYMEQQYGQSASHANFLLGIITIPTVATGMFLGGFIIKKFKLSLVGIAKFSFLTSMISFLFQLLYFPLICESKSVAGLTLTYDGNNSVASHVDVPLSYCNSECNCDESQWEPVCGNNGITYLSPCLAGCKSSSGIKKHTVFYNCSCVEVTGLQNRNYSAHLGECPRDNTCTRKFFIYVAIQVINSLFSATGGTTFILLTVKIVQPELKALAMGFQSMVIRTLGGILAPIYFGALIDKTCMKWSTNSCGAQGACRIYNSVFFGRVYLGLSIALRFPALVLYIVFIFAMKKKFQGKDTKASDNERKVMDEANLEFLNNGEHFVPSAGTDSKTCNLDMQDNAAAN
Put plainly: Substrate screening in HEK293 cells expressing OATP1B3. It is filed as cell-based. The method in brief: as §1

For series [4], the target named is T3, BCRP (Homo sapiens, UniProt Q9UNQ0).
T3 sequence (Q9UNQ0 1-655): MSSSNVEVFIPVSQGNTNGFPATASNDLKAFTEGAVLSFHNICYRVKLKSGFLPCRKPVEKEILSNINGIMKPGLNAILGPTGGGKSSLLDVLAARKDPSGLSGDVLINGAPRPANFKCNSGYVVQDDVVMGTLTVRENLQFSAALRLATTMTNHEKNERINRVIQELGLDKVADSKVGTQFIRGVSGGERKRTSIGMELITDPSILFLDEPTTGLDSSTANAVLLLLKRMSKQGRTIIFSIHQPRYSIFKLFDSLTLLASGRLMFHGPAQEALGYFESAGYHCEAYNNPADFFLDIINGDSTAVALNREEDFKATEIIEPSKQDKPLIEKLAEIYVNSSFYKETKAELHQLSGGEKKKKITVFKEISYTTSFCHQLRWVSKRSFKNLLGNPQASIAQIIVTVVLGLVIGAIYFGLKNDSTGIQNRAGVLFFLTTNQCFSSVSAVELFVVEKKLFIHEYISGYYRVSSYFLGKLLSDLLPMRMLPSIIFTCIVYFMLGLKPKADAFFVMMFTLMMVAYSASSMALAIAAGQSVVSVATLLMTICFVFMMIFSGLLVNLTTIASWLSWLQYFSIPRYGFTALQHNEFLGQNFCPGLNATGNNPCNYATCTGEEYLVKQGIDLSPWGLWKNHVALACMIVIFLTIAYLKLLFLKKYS
Format: cell-based. As to conditions: for Uptake in BCRP-expressing HEK293 cells compared to same cell line with Ko143: 10 μM and 30 μM, 30 min; for BCRP substrate classification: HEK293 BCRP cells. The method in brief: as §1

In series [5] the test system is ABCG2 p.Q141K variant. It is filed as in vivo, human. The following applies: two p.Q141K (CA) vs nine REF (CC) individuals; T = 0 h. The method in brief:
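Open-label fixed-sequence crossover in 11 healthy non-smoking adults aged 18–64. Single oral rosuvastatin 10 mg given after an overnight fast, with fasting continued 4 h. Heparinised venous plasma was stored at −70°C and analysed by LC–MS. ABCG2 c.421C>A was genotyped blind by PCR and Sanger sequencing. Nine CC and two CA subjects were compared at T = 0 h and by noncompartmental PK, using log-transformed geometric means and unpaired t-tests.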

Series [6] deals with P-gp (Homo sapiens, UniProt P08183). The series can be described thus: Inhibitor screening of [3H]digoxin accumulation in HEK293 cells expressing P-gp. Format: cell-based. The method in brief:
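HEK293 lines overexpressing the named transporter were grown in DMEM with 10% FBS, 1% penicillin/streptomycin and line-specific selection antibiotics, at 37°C, humidified, 5% CO₂. Cell-based uptake assays measured inhibition of transporter activity.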

[7] abbreviates: human, 10 mg, AUC0−4, rosuvastatin alone arm.
Setting [8] is: human, AUC0−4, rosuvastatin + eltrombopag arm.

Chain of P-gp (P08183 whole entry): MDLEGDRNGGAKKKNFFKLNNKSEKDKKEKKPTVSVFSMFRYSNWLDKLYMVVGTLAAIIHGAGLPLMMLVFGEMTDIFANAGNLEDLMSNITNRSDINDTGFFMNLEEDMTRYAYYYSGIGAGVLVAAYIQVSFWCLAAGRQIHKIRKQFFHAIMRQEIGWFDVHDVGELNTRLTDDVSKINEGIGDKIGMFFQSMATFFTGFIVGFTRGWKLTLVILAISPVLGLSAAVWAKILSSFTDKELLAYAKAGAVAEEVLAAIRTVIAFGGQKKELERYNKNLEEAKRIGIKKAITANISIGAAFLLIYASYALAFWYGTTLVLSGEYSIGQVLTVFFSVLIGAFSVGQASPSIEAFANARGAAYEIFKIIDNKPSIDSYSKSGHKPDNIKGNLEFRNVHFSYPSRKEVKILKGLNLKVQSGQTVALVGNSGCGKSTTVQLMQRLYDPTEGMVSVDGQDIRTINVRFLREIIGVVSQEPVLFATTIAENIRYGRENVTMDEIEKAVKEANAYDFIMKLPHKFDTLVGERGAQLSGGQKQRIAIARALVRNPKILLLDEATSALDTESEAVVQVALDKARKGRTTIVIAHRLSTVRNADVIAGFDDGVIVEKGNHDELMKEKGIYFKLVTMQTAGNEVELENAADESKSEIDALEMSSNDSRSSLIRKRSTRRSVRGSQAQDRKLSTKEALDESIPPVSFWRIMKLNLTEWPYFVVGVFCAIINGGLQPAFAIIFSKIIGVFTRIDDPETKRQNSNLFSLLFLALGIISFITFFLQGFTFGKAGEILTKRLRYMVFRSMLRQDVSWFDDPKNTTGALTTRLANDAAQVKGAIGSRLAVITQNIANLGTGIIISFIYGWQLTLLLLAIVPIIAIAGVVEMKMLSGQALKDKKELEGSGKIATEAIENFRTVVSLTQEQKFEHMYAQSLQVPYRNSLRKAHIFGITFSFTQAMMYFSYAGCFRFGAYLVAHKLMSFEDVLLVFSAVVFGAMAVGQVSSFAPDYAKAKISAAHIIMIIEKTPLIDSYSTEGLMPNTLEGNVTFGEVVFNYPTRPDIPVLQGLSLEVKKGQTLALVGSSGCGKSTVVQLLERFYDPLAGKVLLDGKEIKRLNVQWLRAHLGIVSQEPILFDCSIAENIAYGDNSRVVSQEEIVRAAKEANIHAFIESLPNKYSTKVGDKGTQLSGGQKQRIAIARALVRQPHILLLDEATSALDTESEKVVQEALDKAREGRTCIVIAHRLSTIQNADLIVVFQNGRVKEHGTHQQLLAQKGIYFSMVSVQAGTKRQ

As to `O=C(O)c1c(O)c(Cl)cc(Br)c1O` [BCDBA, 3‐bromo‐5‐chloro‐2,6‐dihydroxybenzoic acid], the OATP1B1 substrate classification result in series [1] is on record as “not substrates”. Further, in series [2] (human), the “AUC0−24, geometric mean ratio (90% CI) of rosuvastatin + eltrombopag arm to rosuvastatin alone arm” value is on record as 0.95 (0.89–1.02); P = 0.38; the C0 at 0 h was 0.57 ng/mL; the highest level (Cmax) was 0.7 ng/mL. In series [2] (human, 10 mg), this compound came in with a C0 at 0 h of 0.64 ng/mL and a Cmax of 0.7 ng/mL. In series [2] (setting [7]), this compound yielded an exposure AUC(0-t) of 2.13 ng·h/mL. The area under the curve AUC(0-t) in series [2] (setting [8]) stood at 2.1 ng·h/mL. The “Effect of eltrombopag administration on plasma concentrations (in words)” value in series [2] is reported as “did not lead to corresponding increases”. In series [2] (human, in vivo), the “AUC0−4, geometric mean ratio (90% CI) of rosuvastatin + eltrombopag arm to rosuvastatin alone arm” value was 0.98 (0.91–1.07); P = 0.78; the “Cmax, geometric mean ratio (90% CI) of rosuvastatin + eltrombopag arm to rosuvastatin alone arm” value is 1.01 (0.93–1.09); P = 0.96; the “Food effects, fasted (AUC0−4) vs fed (AUC4−8)” value was “No food effects”. Besides, in series [3], the OATP1B3 substrate classification entry was “not substrates”. For the same compound, in series [4], the “Uptake in BCRP-expressing HEK293 cells compared to same cell line with Ko143” value is on record as “significantly reduced” and the BCRP substrate classification entry is listed as “BCRP substrates”. Also, the “Baseline concentrations, heterozygous p.Q141K vs homozygous reference allele” value in series [5] is reported as “significantly higher”. Moreover, in series [6], the “Effect on intracellular accumulation of P-gp substrate [3H]digoxin” value is “did not affect”.
`O=C(O)c1c(O)c(Cl)cc(Cl)c1O` [DCDBA, 3,5‐dichloro‐2,6‐dihydroxybenzoic acid]: the OATP1B1 substrate classification result in series [1] is given as “not substrates”. For the same compound, in series [2] (human), the “AUC0−24, geometric mean ratio (90% CI) of rosuvastatin + eltrombopag arm to rosuvastatin alone arm” value is 1.03 (0.97–1.10); P = 0.39; the C0 at 0 h amounted to 0.8 ng/mL; the highest level (Cmax) was 0.98 ng/mL. In addition, in series [2] (human, 10 mg), the C0 at 0 h turned out to be 0.73 ng/mL and the highest level (Cmax) was 1.03 ng/mL. For the same compound, in series [2] (setting [7]), the AUC(0-t) came out at 3.02 ng·h/mL. The compound further gave an AUC(0-t) in series [2] (human, 10 mg, AUC0−24, rosuvastatin alone arm) of 18.6 ng·h/mL. Besides, the AUC(0-t) in series [2] (setting [8]) came to 2.97 ng·h/mL. Besides, in series [2] (human, AUC0−24, rosuvastatin + eltrombopag arm), the AUC(0-t) was determined as 19.2 ng·h/mL. The “Effect of eltrombopag administration on plasma concentrations (in words)” value in series [2] is “did not lead to corresponding increases”. For the same compound, in series [2] (human, in vivo), the “AUC0−4, geometric mean ratio (90% CI) of rosuvastatin + eltrombopag arm to rosuvastatin alone arm” value is given as 0.98 (0.93–1.04); P = 0.72; the “C0, geometric mean ratio (90% CI) of rosuvastatin + eltrombopag arm to rosuvastatin alone arm” value was 1.10 (1.00–1.21); P = 0.07; the “Cmax, geometric mean ratio (90% CI) of rosuvastatin + eltrombopag arm to rosuvastatin alone arm” value is listed as 0.95 (0.85–1.06); P = 0.49; the “Food effects, fasted (AUC0−4) vs fed (AUC4−8)” value is given as “No food effects”. The OATP1B3 substrate classification result in series [3] is “not substrates”. In series [4], the “Uptake in BCRP-expressing HEK293 cells compared to same cell line with Ko143” value is reported as “significantly reduced” and the BCRP substrate classification entry is “BCRP substrates”. The “Baseline concentrations, heterozygous p.Q141K vs homozygous reference allele” value in series [5] was “not statistically significant”. For the same compound, the “Effect on intracellular accumulation of P-gp substrate [3H]digoxin” value in series [6] is “did not affect”.
